In brackets after ≈: the same amount, converted by molar mass. Activity calls are given as the source filed them. The calls are words filed in the database; no cut-off is given here.
Key:
[1] = target: T1, Sodium-dependent serotonin transporter (Rattus norvegicus, UniProt P31652); assay: Inhibition of [3H]5-HT reuptake at rat SERT expressed in HEK293 cells after 2 mins by liquid scintillation counting; type: cell-based
SH-SY5Y = assay: Cytotoxicity against human SH-SY5Y cells after 48 hrs by neutral red assay; type: functional, cell-based
[2] = target: Sodium-dependent noradrenaline transporter (Homo sapiens, UniProt P23975); assay: Inhibition of human noradrenaline transporter
HEK293 [3] = assay: Cytotoxicity against human HEK293 cells after 48 hrs by neutral red assay; type: cell-based; conditions: HEK293, 48 h
How it was run: (§1)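 Neutral Red uptake: 5 × 10⁴ cells/well grown 24–36 h to sub-confluence, then treated 48 h. Cells incubated 3 ± 1 h with NR dye, washed and solubilised in 50% ethanol–1% acetic acid, and absorbance read at 540 nm (690 nm background). Viability given as % of vehicle-treated cells. pEC50 obtained by sigmoidal regression (Hill slope 1) using 4 concentrations in triplicate on two independent days. SERT-line values compared with parental HEK293 by two-way ANOVA with Bonferroni test. Sodium azide 30 mM and Triton-X 2% as positive controls.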

[4] = target: Sodium-dependent dopamine transporter (Homo sapiens, UniProt Q01959); assay: Inhibition of human dopamine transporter
DG-75 [5] = assay: Induction of apoptosis in human DG75 cells at 50 uM after 72 hrs by annexin V-propidium iodide staining-based FACS analysis; type: functional
[6] = Induction of apoptosis in human MUTU-I cells at 50 uM after 24 hrs by annexin V-propidium iodide staining-based FACS analysis; type: functional
HL-60 [7] = assay: Induction of apoptosis in human HL60 cells at 50 uM after 24 hrs by annexin V-propidium iodide staining-based FACS analysis; type: functional
[8] = Induction of apoptosis in human MUTU-I cells after 24 hrs by annexin V-propidium iodide staining-based FACS analysis; type: functional, cell-based
DG-75 [9] = assay: Induction of apoptosis in human DG75 cells after 72 hrs by annexin V-propidium iodide staining-based FACS analysis; type: functional, cell-based; conditions: DG-75, 72 h
PBMC [10] = assay: Cytotoxicity against human PBMC at 50 uM after 24 hrs by alamar blue assay; type: cell-based
How it was run: (§2)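 PBMCs from a healthy donor, separated on Ficoll and resuspended in IMDM with FCS and penicillin/streptomycin. Seeded at 1–5 × 10⁴ cells/200 µl and treated 24 h. Alamar Blue added, fluorescence read at ex 544/em 590 nm, background subtracted, untreated cells = 100% viability. Mean + S.E.M.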

HL-60 [11] = assay: Induction of apoptosis in human HL60 cells after 24 hrs by annexin V-propidium iodide staining-based FACS analysis; type: functional, cell-based; conditions: HL-60, 24 h
PBMC [12] = assay: Cytotoxicity against human PBMC at 10 uM after 24 hrs by alamar blue assay; type: cell-based; how it was run: as §2
HL-60 [13] = assay: Antiproliferative activity against human HL60 cells after 24 hrs by alamar blue assay; type: functional, cell-based; conditions: HL-60, 24 h
DG-75 [14] = assay: Antiproliferative activity against human DG75 cells after 24 to 72 hrs by alamar blue assay; type: functional, cell-based
How it was run: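 Cells seeded at 1–5 × 10⁴ per well and exposed to compound for the stated time. Alamar Blue was then added, followed by 4–6 h incubation at 37 °C in the dark. Fluorescence was read at excitation 544 nm and emission 590 nm. Medium-plus-dye background was subtracted, and untreated cells were set as 100% viability. Readings were in triplicate on two independent days.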

[15] = Antiproliferative activity against human MUTU-I cells after 24 hrs by alamar blue assay
[16] = target: Sodium-dependent serotonin transporter (Rattus norvegicus) (UniProt P31652); assay: Inhibition of [3H]5-HT reuptake at rat SERT expressed in HEK293 cells at 100 uM after 2 mins by liquid scintillation counting; type: cell-based
[17] = target: T1, Sodium-dependent serotonin transporter; assay: Inhibition of [3H]5-HT uptake at SERT in rat brain synaptosome; type: tissue-based
[18] = target: Sodium-dependent serotonin transporter (Rattus norvegicus) (UniProt P31652); assay: Inhibition of [3H]5-HT reuptake at rat SERT expressed in HEK293 cells at 1 uM after 2 mins by liquid scintillation counting; type: cell-based
Rattus norvegicus [19] = organism: Rattus norvegicus; assay: Selectivity ratio of IC50 for NET in rat brain synaptosome to IC50 for SERT in rat brain synaptosome; type: tissue-based
HEK293 [20] = assay: Cytotoxicity against human HEK293 cells at 1 uM after 48 hrs by neutral red assay; type: cell-based; conditions: hek293, 48 h; how it was run: as §1
[21] = target: T2, Sodium-dependent serotonin transporter (Homo sapiens, UniProt P31645); assay: Induction of human SERT-dependent cytotoxicity in SERT expressing HEK293 cells at 1 uM after 48 hrs by neutral red assay; type: cell-based; how it was run: as §1
Target sequence in this assay (P31645 whole entry, looked up): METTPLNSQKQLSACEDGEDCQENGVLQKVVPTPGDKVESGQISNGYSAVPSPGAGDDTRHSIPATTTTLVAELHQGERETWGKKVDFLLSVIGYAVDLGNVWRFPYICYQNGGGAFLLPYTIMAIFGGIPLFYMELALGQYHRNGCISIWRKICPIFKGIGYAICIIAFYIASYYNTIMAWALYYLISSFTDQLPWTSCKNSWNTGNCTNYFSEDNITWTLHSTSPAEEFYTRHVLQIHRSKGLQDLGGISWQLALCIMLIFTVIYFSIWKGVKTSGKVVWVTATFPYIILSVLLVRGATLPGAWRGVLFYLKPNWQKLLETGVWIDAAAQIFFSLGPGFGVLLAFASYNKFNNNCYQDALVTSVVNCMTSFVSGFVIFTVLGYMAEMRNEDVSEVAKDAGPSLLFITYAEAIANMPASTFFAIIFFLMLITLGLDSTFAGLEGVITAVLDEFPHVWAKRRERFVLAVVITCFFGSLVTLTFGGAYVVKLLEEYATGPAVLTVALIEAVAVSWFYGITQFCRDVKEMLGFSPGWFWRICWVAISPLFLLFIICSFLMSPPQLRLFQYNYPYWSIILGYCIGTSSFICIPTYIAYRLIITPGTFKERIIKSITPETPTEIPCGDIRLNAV

Rattus norvegicus [22] = organism: Rattus norvegicus; assay: Selectivity ratio of IC50 for DAT in rat brain synaptosome to IC50 for SERT in rat brain synaptosome; type: tissue-based
[23] = target: T2, Sodium-dependent serotonin transporter; assay: Inhibition of [3H]5-HT uptake at human SERT expressed in HEK293 cells after 10 mins by scintillation counting; type: cell-based
Target sequence in this assay (P31645 whole entry): as the sequence (P31645 whole entry, looked up) above

[24] = target: T2, Sodium-dependent serotonin transporter; assay: Inhibition of [3H]5-HT uptake at SERT
Target sequence in this assay (P31645 whole entry): as the sequence (P31645 whole entry, looked up) above

[25] = target: Sodium-dependent serotonin transporter (Rattus norvegicus) (UniProt P31652); assay: Inhibition of [3H]5-HT reuptake at rat SERT expressed in HEK293 cells assessed as serotonin reuptake at 10 uM after 2 mins by liquid scintillation counting; type: cell-based; design: scale not given: the % may be the effect or the level left
How it was run: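 HEK293 TREx cells stably carrying rat SERT-FLAG were plated on poly-L-lysine, and expression was induced with tetracycline for 24 h. Cells were washed in TB buffer (10 mM HEPES, 150 mM NaCl, 2 mM KCl, 1 mM CaCl₂, 1 mM MgCl₂) and preincubated with compound for 5 min at 37 °C. [³H]5-HT (~1 Ci/mmol) uptake then ran 2 min at room temperature. Uptake was stopped with cold paroxetine-containing buffer, and cells were lysed in 2% SDS and counted by scintillation. Paroxetine-defined non-specific uptake was subtracted, and untreated cells were set as 100% reuptake.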

[26] = target: Sodium-dependent serotonin transporter (Rattus norvegicus) (UniProt P31652); assay: Inhibition of [3H]5-HT reuptake at rat SERT expressed in HEK293 cells assessed as serotonin reuptake at 100 uM after 2 mins by liquid scintillation counting; type: cell-based; design: scale not given: the % may be the effect or the level left
[27] = target: Sodium-dependent serotonin transporter (Rattus norvegicus) (UniProt P31652); assay: Inhibition of [3H]5-HT reuptake at rat SERT expressed in HEK293 cells assessed as serotonin reuptake at […] after 2 mins by liquid scintillation counting; type: cell-based; design: scale not given: the % may be the effect or the level left

Sequence of Sodium-dependent noradrenaline transporter (P23975 whole entry): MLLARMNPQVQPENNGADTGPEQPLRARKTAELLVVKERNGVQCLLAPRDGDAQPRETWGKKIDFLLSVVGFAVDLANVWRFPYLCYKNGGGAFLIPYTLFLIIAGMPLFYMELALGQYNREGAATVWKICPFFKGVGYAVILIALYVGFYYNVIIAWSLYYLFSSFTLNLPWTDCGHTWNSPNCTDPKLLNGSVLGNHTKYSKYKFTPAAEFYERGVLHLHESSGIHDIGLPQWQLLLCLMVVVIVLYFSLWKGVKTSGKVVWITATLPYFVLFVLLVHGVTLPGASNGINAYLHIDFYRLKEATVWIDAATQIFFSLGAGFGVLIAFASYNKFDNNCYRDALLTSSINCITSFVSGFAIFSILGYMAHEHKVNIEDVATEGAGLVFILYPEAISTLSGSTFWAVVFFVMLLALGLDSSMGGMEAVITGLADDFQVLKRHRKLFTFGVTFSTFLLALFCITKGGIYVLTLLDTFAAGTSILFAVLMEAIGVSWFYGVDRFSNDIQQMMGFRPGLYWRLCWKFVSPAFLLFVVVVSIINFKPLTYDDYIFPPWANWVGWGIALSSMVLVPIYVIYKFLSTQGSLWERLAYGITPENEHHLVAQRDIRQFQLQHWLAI
Sequence of Sodium-dependent dopamine transporter (Q01959 whole entry): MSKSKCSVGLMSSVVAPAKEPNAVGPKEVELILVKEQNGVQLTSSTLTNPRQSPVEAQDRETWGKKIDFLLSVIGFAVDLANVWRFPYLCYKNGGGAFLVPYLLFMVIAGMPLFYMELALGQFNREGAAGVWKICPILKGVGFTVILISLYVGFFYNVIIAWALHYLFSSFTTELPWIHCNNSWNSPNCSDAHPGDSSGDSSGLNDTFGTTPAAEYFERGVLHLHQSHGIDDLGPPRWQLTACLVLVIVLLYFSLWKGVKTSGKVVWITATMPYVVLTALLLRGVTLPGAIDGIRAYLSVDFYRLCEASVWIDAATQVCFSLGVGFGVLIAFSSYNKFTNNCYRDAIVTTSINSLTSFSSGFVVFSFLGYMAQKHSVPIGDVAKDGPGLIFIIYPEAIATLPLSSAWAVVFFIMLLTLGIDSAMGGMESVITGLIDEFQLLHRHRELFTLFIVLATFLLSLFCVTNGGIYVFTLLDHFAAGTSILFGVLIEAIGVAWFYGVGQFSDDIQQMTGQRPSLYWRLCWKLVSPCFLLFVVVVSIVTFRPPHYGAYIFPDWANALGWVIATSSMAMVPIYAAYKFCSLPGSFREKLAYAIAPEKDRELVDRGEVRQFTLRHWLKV
Sequence of Sodium-dependent serotonin transporter (Rattus norvegicus) (P31652 whole entry): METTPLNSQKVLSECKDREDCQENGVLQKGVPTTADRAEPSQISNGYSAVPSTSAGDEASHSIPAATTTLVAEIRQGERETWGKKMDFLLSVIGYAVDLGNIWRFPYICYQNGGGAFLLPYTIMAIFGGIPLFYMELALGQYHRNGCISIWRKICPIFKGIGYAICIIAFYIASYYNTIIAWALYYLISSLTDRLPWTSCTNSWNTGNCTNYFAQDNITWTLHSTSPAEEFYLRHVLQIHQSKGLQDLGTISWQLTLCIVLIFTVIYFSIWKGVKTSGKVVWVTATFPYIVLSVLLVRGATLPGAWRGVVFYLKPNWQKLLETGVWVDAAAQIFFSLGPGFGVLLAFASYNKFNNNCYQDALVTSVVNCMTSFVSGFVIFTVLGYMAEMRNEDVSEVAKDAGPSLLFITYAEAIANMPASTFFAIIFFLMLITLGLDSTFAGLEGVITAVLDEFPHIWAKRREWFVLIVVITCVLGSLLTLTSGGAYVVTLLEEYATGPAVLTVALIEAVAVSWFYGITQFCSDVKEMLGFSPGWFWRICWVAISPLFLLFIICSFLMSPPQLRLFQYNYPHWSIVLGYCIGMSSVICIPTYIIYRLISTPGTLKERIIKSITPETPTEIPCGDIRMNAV
T1 sequence (P31652 whole entry): as above

Row | SMILES | IC50 [1] [µM] | EC50 (SH-SY5Y; read-out: pEC50 (converted)) [µM] | EC50 (HEK293 [3]; read-out: pEC50 (converted)) [µM] | further results
1 | CC(N)Cc1ccc2c(c1)OCO2 (stereo not drawn) [TENAMFETAMINE] | 0.996 | > 10000 | 324 | IC50 [2]: 0.266 µM; IC50 [4]: 0.89 µM
2 | CCSc1ccc(CC(N)CC)cc1 (stereo not drawn) | 1.29 | 53.7 | 5.13 | –
3 | CCC(N)c1ccc(SC)cc1 (stereo not drawn) | > 25 | 19.5 | 3.16 | Activity (DG-75 [5]): 40%; Activity [6]: 40%; Activity (HL-60 [7]): 40%; EC50 [8]: 21 µM; EC50 (DG-75 [9]): 33.8 µM; Activity (PBMC [10]): Non-toxic; EC50 (HL-60 [11]): 29.5 µM; Activity (PBMC [12]): Non-toxic
4 | COc1ccc(CC(C)N)cc1 (stereo not drawn) [PARA-METHOXYAMPHETAMINE] | 0.173 | > 10000 | 457 | –
5 | CC(=O)O[C@H]1C(=O)[C@@]2(C)[C@H]([C@H](OC(=O)c3ccccc3)[C@]3(O)C[C@H](OC(=O)[C@H](O)[C@@H](NC(=O)c4ccccc4)c4ccccc4)C(C)=C1C3(C)C)[C@]1(OC(C)=O)CO[C@@H]1C[C@@H]2O [PACLITAXEL] | – | – | – | IC50 (HL-60 [13]): 4 ng/mL (≈ 4.68 nM); IC50 (DG-75 [14]): 0.01 µM; IC50 [15]: 0.01 µM
6 | CSc1ccc(CC(C)NC2CC2)cc1 (stereo not drawn) | 0.702 | 372 | 18.6 | –
7 | CCSc1ccc(CC(C)NO)cc1 (stereo not drawn) | 0.625 | 708 | 32.4 | –
8 | CCNC(CC)Cc1ccc(SC)cc1 (stereo not drawn) | 0.823 | 151 | 10 | –
9 | CCSc1ccc(CC(C)N(C)O)cc1 (stereo not drawn) | 1.57 | 43.7 | 12.3 | –
10 | CCC(Cc1ccc(SC)cc1)NC (stereo not drawn) | 0.437 | 832 | 50.1 | –
11 | CCSc1ccc(CC(CC)NO)cc1 (stereo not drawn) | 1.45 | 1820 | 11.5 | –
12 | CNC(C)Cc1ccc(SC)cc1 (stereo not drawn) | 0.417 | 1550 | 19.5 | –
13 | CC(N)Cc1ccc(SC(C)(C)C)cc1 (stereo not drawn) | – | 20.4 | 7.24 | EC50 (SH-SY5Y; read-out: EC50): 1 µM; inhibition [16]: 100%
14 | CCNC(C)Cc1ccc(SCC)cc1 (stereo not drawn) | 0.478 | 302 | 6.31 | –
15 | CSc1ccc(CC(C)NO)cc1 (stereo not drawn) | 0.436 | 575 | 38 | –
16 | COCCNC(C)Cc1ccc(SC)cc1 (stereo not drawn) | 3.58 | 1350 | 22.9 | –
17 | CON(C)C(C)Cc1ccc(SC)cc1 (stereo not drawn) | 25.1 | > 10000 | 525 | –
18 | CC(N)Cc1ccc(Cl)cc1 (stereo not drawn) | – | – | – | IC50 [2]: 0.207 µM; IC50 [17]: 0.182 µM; IC50 [4]: 0.424 µM
19 | CCC(Cc1ccc(SC)cc1)NC1CC1 (stereo not drawn) | 0.872 | > 10000 | 10.7 | –
20 | CSc1ccc(CC(C)N(C)O)cc1 (stereo not drawn) | 1.87 | 229 | 24 | –
21 | CCC(Cc1ccc(SC)cc1)NCCOC (stereo not drawn) | 2.82 | 3890 | 16.2 | –
22 | CCSc1ccc(CC(C)N)cc1 (stereo not drawn) | 1.4 | 64.6 | 15.1 | EC50 (SH-SY5Y; read-out: EC50): 1 µM

Row | SMILES | IC50 [1] [µM] | EC50 (SH-SY5Y; read-out: pEC50 (converted)) [µM] | EC50 (HEK293 [3]; read-out: pEC50 (converted)) [µM] | further results
23 | CCSc1ccc(CC(CC)NC)cc1 (stereo not drawn) | – | – | – | EC50 (HEK293 [3]; read-out: EC50): > 100 µM; inhibition [18]: 26%
24 | C=CCNC(C)Cc1ccc(SC)cc1 (stereo not drawn) | 0.524 | 123 | 15.5 | –
25 | C#CCNC(C)Cc1ccc(SC)cc1 (stereo not drawn) | 0.688 | 2340 | 24.5 | –
26 | CCNC(C)Cc1ccc(SC)cc1 (stereo not drawn) | 0.963 | 1860 | 16.2 | –
27 | CCC(Cc1ccc(SC)cc1)NO (stereo not drawn) | 0.598 | 31.6 | 8.51 | –
28 | CCC(Cc1ccc(SC)cc1)NC(C)C (stereo not drawn) | 1.94 | 339 | 17.4 | –
29 | CSc1ccc(CC(C)N(C)C)cc1 (stereo not drawn) | 0.52 | 1860 | 20 | –
30 | CSc1ccc(CC(C)N)cc1 (stereo not drawn) [4-METHYLTHIOAMPHETAMINE] | 0.207 | 608 | 18.6 | Ratio IC50 (Rattus norvegicus [19]): 2370; EC50 (SH-SY5Y; read-out: EC50): 1 µM; Activity (HEK293 [20]): Toxic; IC50 [2]: 2.38 µM; Activity [21]: Active; Ratio IC50 (Rattus norvegicus [22]): 3070; Ki [23]: 0.45 µM; IC50 [4]: 3.07 µM; IC50 [24]: 0.074 µM
31 | C#CCNC(CC)Cc1ccc(SC)cc1 (stereo not drawn) | 0.399 | 394 | 20.4 | –
32 | CCCNC(CC)Cc1ccc(SC)cc1 (stereo not drawn) | 0.621 | 3020 | 303 | –
33 | CCCCCSc1ccc(C(N)CC)cc1 (stereo not drawn) | – | > 10000 | 2690 | Activity [25]: 65%
34 | CC(N)Cc1ccc(S(C)(=O)=O)cc1 (stereo not drawn) | – | > 10000 | > 10000 | Activity [26]: 100%; Activity [27]: 100%
35 | CCSc1ccc(CC(C)NC)cc1 (stereo not drawn) | 0.724 | 282 | 7.59 | –
36 | CNC(C)Cc1ccc2c(c1)OCO2 (stereo not drawn) [MIDOMAFETAMINE] | 1.06 | > 10000 | 245 | IC50 [2]: 0.405 µM; IC50 [4]: 1.44 µM; IC50 [24]: 0.425 µM
37 | CCSc1ccc(CC(CC)N(C)O)cc1 (stereo not drawn) | 2 | 209 | 51.3 | –
38 | CCNC(CC)Cc1ccc(SCC)cc1 (stereo not drawn) | 1.8 | 245 | 251 | –
39 | CSc1ccc(CC(C)NCCO)cc1 (stereo not drawn) | 0.868 | 2290 | 10 | –
40 | CC(N)Cc1ccc(SCCN(C)C)cc1 (stereo not drawn) | 43.3 | 240 | 8.71 | EC50 (SH-SY5Y; read-out: EC50): 1 µM
41 | CSc1ccc(CC(C)NC(C)C)cc1 (stereo not drawn) | 1.85 | 1950 | 30.9 | –
42 | CCC(N)Cc1ccc(SC)cc1 (stereo not drawn) | 0.611 | 437 | 14.8 | –
43 | CONC(C)Cc1ccc(SC)cc1 (stereo not drawn) | 0.664 | 2450 | 11 | –
44 | CC(N)Cc1ccc(SCc2ccccc2)cc1 (stereo not drawn) | 0.679 | 19.5 | 2.95 | EC50 (SH-SY5Y; read-out: EC50): 1 µM
